# Compound activity: PubChem, several laboratories
# TbHK1 inh – T. brucei hexokinase 1 inhibition; 220,000 tested, 0.11% active; inhibition, % at 10 µM; recombinant TbHK1, G6PDH-coupled NADH A340;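 active means inhibition of 50% or more in the single-dose primary screen; inactive means inhibition below 50%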
# G6PDH CS – inhibits Leuconostoc G6PDH, flagging false hits in G6PDH-based assays; Purified L. mesenteroides G6PDH, diaphorase/resazurin coupled fluorescence, 45 min; inhibition, % at 5 µM; 200,000 tested, 0.12% active; AID 1020; in the data active means inhibition above about 50%
# PfGluPho inh – PfG6PD (Plasmodium falciparum) enzyme inhibition; PfGluPho enzyme, NADPH resazurin-diaphorase fluorescence; inhibition, % at 20 µM; 350,000 tested, 0.78% active;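 active means inhibition reaching at least a set limit at 20 µM in the primary screen, cut at about 59% in these data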;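 further: 0% = DMSO wells with substrate and 100% = DMSO wells lacking glucose-6-phosphate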
# HKDC1 inhibitor – blocks human hexokinase HKDC1 activity. recombinant HKDC1, G6PDH/diaphorase resazurin coupled fluorescence. 340,000 tested, 0.16% active. Q2TB90. inhibition, % at 20 µM;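 active means inhibition above about 35% when tested at 20 µM, limit read from the data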;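 further: plate controls were DMSO wells with enzyme for no effect and DMSO wells lacking enzyme for full effect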
# Target sequence (Q2TB90 whole entry, looked up): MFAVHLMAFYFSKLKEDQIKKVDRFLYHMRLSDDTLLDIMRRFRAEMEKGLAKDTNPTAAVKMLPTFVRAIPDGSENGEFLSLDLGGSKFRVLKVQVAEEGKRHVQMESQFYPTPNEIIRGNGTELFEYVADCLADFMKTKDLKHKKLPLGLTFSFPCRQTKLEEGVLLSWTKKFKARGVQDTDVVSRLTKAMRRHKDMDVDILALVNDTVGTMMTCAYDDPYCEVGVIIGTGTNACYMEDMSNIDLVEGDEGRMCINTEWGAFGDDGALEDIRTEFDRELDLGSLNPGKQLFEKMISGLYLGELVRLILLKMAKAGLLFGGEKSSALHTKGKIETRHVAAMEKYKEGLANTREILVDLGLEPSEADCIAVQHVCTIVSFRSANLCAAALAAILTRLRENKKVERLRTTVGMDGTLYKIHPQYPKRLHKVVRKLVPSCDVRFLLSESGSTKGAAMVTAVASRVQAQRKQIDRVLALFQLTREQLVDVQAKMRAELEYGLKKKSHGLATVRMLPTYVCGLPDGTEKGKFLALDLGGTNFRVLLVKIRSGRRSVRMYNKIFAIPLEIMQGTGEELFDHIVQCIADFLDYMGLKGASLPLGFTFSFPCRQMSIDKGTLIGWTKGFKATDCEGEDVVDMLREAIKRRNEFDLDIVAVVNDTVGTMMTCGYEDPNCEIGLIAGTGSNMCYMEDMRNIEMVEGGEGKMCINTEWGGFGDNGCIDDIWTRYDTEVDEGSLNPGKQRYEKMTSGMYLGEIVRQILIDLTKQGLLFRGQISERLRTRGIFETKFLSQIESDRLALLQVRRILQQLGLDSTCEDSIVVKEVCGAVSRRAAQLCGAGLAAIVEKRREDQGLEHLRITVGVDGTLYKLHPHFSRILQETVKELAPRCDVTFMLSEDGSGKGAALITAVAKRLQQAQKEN
#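 test system = in-house recombinant HK5 (HKDC1) enzyme | amount = HKDC1 at 5 µg/mL | control set = DMSO-enzyme wells negative, buffer-substituted wells positive | compound = one dose of 20 µM, 1% DMSO | schedule = reaction time 90 min, room temperature, protected from light | technique = resorufin fluorescence at 613 nm | reagent = glucose with 1 mM ATP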
# Diaphorase act – counter-screen for diaphorase-based assays: diaphorase activators and chemical reducers. Diaphorase/resazurin coupled assay, resorufin fluorescence, 16 min; hits give high values; 1 = vehicle wells, 0 = NADH-free wells. activation factor at 20 µM. 190,000 tested, 0.005% active. AID 1229;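 active means diaphorase activity raised at least twofold by the compound at 20 µM; inactive means activation factor below 2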
#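 Test system: Clostridium kluyveri diaphorase, purified enzyme. Buffer or medium: 50 mM HEPES pH 7.4 buffer plus MgCl2 and Tween 20. Also added: 0.114 mM NADH and 0.1 mM resazurin, final amounts. Dosing: compound 20 µM once, DMSO 1%. Schedule: 16 min enzyme reaction, ambient temperature. Detection: fluorescence of resorufin, 544 nm excitation, 590 nm emission.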
# Diaphorase inh – inhibits diaphorase or chemically oxidizes, flagging diaphorase assay artifacts; diaphorase resazurin-to-resorufin fluorescence, NADH, 16 min; bacterial (C. kluyveri) enzyme, not human; inhibition, % at 20 µM; 190,000 tested, 0.69% active; AID 1217;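 active means primary screen inhibition at 20 µM above a set limit, cut at about 50% in these data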;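 further: plate controls were DMSO with full reaction for no effect and wells lacking NADH for full effect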
#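 System: Bacterial diaphorase enzyme (C. kluyveri) | Incubation: 16-min room-temperature incubation before reading | Benchmarks: No-NADH positive control and DMSO neutral control | Measured by: Resorufin fluorescence 544/590 nm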
# PfG6PD confirm – PfG6PD inhibition, single-dose confirmed; shares compounds with PfGluPho inh; recombinant PfGluPho, NADPH-diaphorase-resazurin fluorescence; inhibition, % at 20 µM; 2,400 tested, 34% active; AID 504753;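 active means inhibition of at least 50% at 20 µM in any single replicate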;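 further: 0% = DMSO with substrate and 100% = DMSO lacking glucose-6-phosphate substrate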
# Diaph ctr 10uM – counter-screen for P. falciparum G6PD inhibitors: diaphorase inhibitors, oxidizers; shares compounds with PfGluPho inh; diaphorase-coupled resazurin reduction, fluorescence, NADPH 10 uM; inhibition, % at 20 µM; 820 tested, 39% active; AID 504862;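 active means average inhibition reaching 50% or more with the compound at 20 µM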;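 further: resorufin red fluorescence formed as diaphorase reduces resazurin using NADPH; 0% = DMSO with enzyme and 100% = DMSO without enzyme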
# Diaphorase 30uM – diaphorase inhibition or oxidation at 30 uM NADPH; shares compounds with PfGluPho inh; Diaphorase/resazurin coupled assay, resorufin fluorescence; inhibition, % at 20 µM; 820 tested, 29% active; AID 504863;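 active means inhibition averaging 50% or more, tested at 20 µM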;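 further: 0% = DMSO with enzyme and 100% = DMSO wells lacking diaphorase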
# The depositor's hits bear a star; . = no result shown. Compounds with a hit are over-represented: about 1.3% of the library has one in this group of screens.
SMILES,TbHK1 inh,G6PDH CS,PfGluPho inh,HKDC1 inhibitor,Diaphorase act,Diaphorase inh,PfG6PD confirm,others
CC1CN(c2ccccc2)NC1=O (stereo not given),1,-4,106*,10,1.1,-5,107*,Diaph ctr 10uM=13;Diaphorase 30uM=15
CC1(OC(=O)C2CCCC2)C(=O)C=C2C=C(c3ccsc3)N(CCc3ccccn3)C=C2C1=O (stereo not given),-47,.,70*,24,.,.,39,
CCOC(=O)c1sc(N)c(C(=O)OC)c1C,1,14,2,-1,0.9,8,.,
Nc1[nH]n(-c2ccccc2)c(=O)c1N=Nc1ccc2ncsc2c1,-28,.,67*,-5,.,.,19,
Cc1cc(C)c(C)c(Cn2c(CO)nc3ccccc32)c1C,7,5,69*,-1,0.8,22,36,
COc1cc(C(=O)Nc2cccc(S(=O)(=O)N3CCCC3)c2)cc(OC)c1C,-11,.,60*,4,.,.,-8,
CCn1c(N)c(C(=O)NCC2CCCO2)sc1=S (stereo not given),-38,3,61*,-18,1.1,-7,40,
CC12CCC(C(=O)N(CSC(=S)N/N=C\c3ccccc3Cl)C1=O)C2(C)C (stereo not given),-8,-4,1,-20,0.5,46,.,
COc1ccc2nc3cc(Cl)ccc3c(Nc3ccc(O)c(CN4CCN(C)CC4)c3)c2c1,.,.,109*,7,.,.,45*,Diaph ctr 10uM=33;Diaphorase 30uM=40
CC1(OC(=O)C2CCCC2)C(=O)C=C2C=C(c3ccsc3)N(C3CC3)C=C2C1=O (stereo not given),-30,.,80*,21,.,.,28,
O=C(O)C(Cc1ccccc1)N=C(NS(=O)(=O)c1ccccc1)c1ccccc1 (stereo not given),.,.,3,0,.,.,.,
CCOC(=O)CSc1nc2c(sc(=S)n2-c2ccc(OCC)cc2)c(=O)[nH]1,-11,5,-9,-6,0.5,48,.,
Cc1cc(Cl)ccc1OCCCC(=O)N/N=C/c1cccc([N+](=O)[O-])c1,-8,9,112*,8,1,-4,94*,Diaph ctr 10uM=81*;Diaphorase 30uM=57*
COc1cccc2sc3ccc(C#CC4(O)CCCCC4)cc3c(=O)c12,.,.,68*,7,.,.,30,
Cc1c(C(=O)Nc2cccc([N+](=O)[O-])c2)sc2ncn(CC(=O)N3CCOCC3)c(=O)c12,.,.,-7,-4,.,.,.,
Cc1c(C(=O)N(Cc2ccccc2Cl)C2CCS(=O)(=O)C2)oc2ccccc12 (stereo not given),.,.,96*,2,.,.,57*,Diaph ctr 10uM=59*;Diaphorase 30uM=46
C[C@H](O)[C@@H]1CN2CCc3c([nH]c4ccc(-c5ccc6c(c5)OCO6)cc34)[C@@H]2C[C@@H]1N(C)C(=O)NC1CCCCC1,.,.,-7,.,.,.,.,
O=C(Nc1sc2c(c1C(=O)O)CCC2)c1ccccc1,1,3,62*,7,0.8,19,34,
Cc1cc2cc(CN(Cc3ccc4c(c3)OCO4)C(=O)c3ccco3)c(=O)[nH]c2cc1C,-6,5,82*,4,0.7,33,38,
Cc1cccc(-c2nc3ccccc3c(=O)n2NC(=S)N(C)C)c1,-1,1,62*,-21,1,-1,32,
C=CCNc1nc2c3ccccc3n(C(C)=O)c2s1,17,4,64*,3,0.8,18,8,
Cn1cc(C(CO)Cc2ccccc2)c2ccccc21 (stereo not given),.,.,88*,-4,.,.,40,
C/C(=N\Nc1ccc(C)c(Cl)c1)c1cccnc1,.,.,96*,1,.,.,37,
CCOCC(=O)Nc1c(C)n(C)n(-c2ccccc2)c1=O,2,19,.,.,1,0,.,
CC1=CC(=NOC(=O)/C=C/c2ccccc2)C=C(C)C1=O,-8,15,75*,10,0.9,14,61*,Diaph ctr 10uM=28;Diaphorase 30uM=27
SMILES,TbHK1 inh,G6PDH CS,PfGluPho inh,HKDC1 inhibitor,Diaphorase act,Diaphorase inh,PfG6PD confirm,others
Cc1cc(C)nc(SCC(=O)N/N=C/c2cccnc2)n1,.,.,-4,-6,.,.,.,
CCc1ccc(Nc2nnc(SCC(=O)Nc3sccc3C(N)=O)s2)cc1,28,3,67*,6,0.8,25,7,
CCNC(=O)CC1C(=O)N(CC)C(=S)N1NC(=O)c1cccnc1 (stereo not given),-5,8,6,-6,1,1,.,
CC(=O)c1c(C)oc2c1C(=O)c1ccccc1C2=O,-7,4,-39,2,0.8,16,.,
CCC(C)c1ccc(OCCn2cc(/C=N/NC(=O)CSc3nnc(C)s3)c3ccccc32)cc1 (stereo not given),-27,-1,4,-1,1,-1,.,
O=C(c1ccccc1)N(CCCl)C(=O)N(CCCl)C(=O)c1ccccc1,.,.,4,.,.,.,.,
CC(C)C(NC(=O)c1ccc(F)cc1)C(=O)N1CCN(c2ccccn2)CC1 (stereo not given),.,.,-13,-5,.,.,.,
Cn1sc2ccccc2c1=O,.,.,91*,.,.,.,52*,Diaph ctr 10uM=-13;Diaphorase 30uM=8
COC1CC(C)C(OC)c2cc(O)cc(c2O)NC(=O)C(C)=CC=CC(C)C(OC(N)=O)C(C)=CC(C)C1OC (stereo not given),.,.,105*,17,.,.,106*,Diaph ctr 10uM=82*;Diaphorase 30uM=82*
CCOc1ccccc1/C=N/NC(=O)c1cccc(S(=O)(=O)N(CC)CC)c1,-4,5,110*,2,0.8,16,60*,Diaph ctr 10uM=64*;Diaphorase 30uM=54*
CC(=O)N(Cc1ccc(F)cc1)C1=C(NCc2ccccc2)C(=O)c2ccccc2C1=O,-9,51*,71*,29,0.7,34,46,
Cc1ccc(Nc2nnc(SCC(=O)c3ccc(O)cc3O)s2)cc1,.,.,68*,3,.,.,33,
CCCS(=O)(=O)c1nc(S(=O)(=O)c2ccc(C)cc2)c(N2CCN(CC)CC2)s1,.,.,-13,-7,.,.,.,
COc1cc(NS(=O)(=O)c2cc3[nH]c(=O)c(=O)[nH]c3cc2C)cc(OC)c1OC,.,.,63*,17,.,.,0,
CCOc1cc2c(C#N)c(N3CCNCC3)nc(N)c2c(N)n1,-11,18,28,20,0.5,46,.,
O=C(c1cnn2c(C(F)(F)F)cc(-c3cccs3)nc12)N1CCCC1,-34,.,-6,-3,.,.,.,
COC(=O)CCC(=O)OC1(C)C(=O)C2=CN(C3CC3)C(c3ccc(OC)cc3)=CC2=C(Br)C1=O (stereo not given),.,.,72*,34,.,.,52*,Diaph ctr 10uM=46;Diaphorase 30uM=49
O=S(=O)(Nc1ccccc1N1CCCCC1)c1ccc(Cl)s1,8,6,86*,2,0.8,18,22,
CCn1c(N)c(C(=O)NCCCOC)sc1=S,-16,18,65*,-4,0.9,10,13,
Cc1c(C(=O)OCC(=O)NCCN2C(=O)CSC2=O)cccc1[N+](=O)[O-],.,.,2,-2,.,.,.,
O=C(CSc1nnc(-c2ccc(O)cc2)o1)Nc1ccccc1,.,.,0,-1,.,.,.,
CCOCCCNC(=O)C1(O)c2ccccc2NC(=O)N1c1ccc(Cl)cc1 (stereo not given),.,.,-4,-3,.,.,.,
